Data taken from ChEMBL document CHEMBL1914430, “Synthesis of some new 1,3,5-trisubstituted pyrazolines bearing benzene sulfonamide as anticancer and anti-inflammatory agents” (Bioorg Med Chem Lett, 2011).

Experiments:
Format in all cases: functional
SF-268 = assay: Anticancer activity against human SF268 cells after 48 hrs; settings: SF-268, 48 h
Outline: (§1)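 NCI 60-line panel protocol with a 48 h incubation. Per line: GI50 = concentration giving 50% decrease in net cell growth; TGI = total growth inhibition; LC50 = net 50% loss of initial cells. When the level was not reached or was exceeded, the value is given as greater or less than the highest or lowest concentration tested.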

SK-OV-3 = assay: Anticancer activity against human SKOV3 cells after 48 hrs; settings: SK-OV-3, 48 h; for CC50: read-out: LC50 (the source's name); outline: as §1
SR = assay: Anticancer activity against human SR cells after 48 hrs; outline: as §1
EKVX = assay: Anticancer activity against human EKVX cells after 48 hrs; settings: for CC50: read-out: LC50 (the source's name)
Outline: (§2)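 NCI Drug Evaluation Branch 60-cell-line screen across leukemia, melanoma, lung, colon, CNS, ovarian, renal, prostate and breast panels. The incubation period is 48 h. Parameters are derived from dose–response data: GI50 is the concentration giving 50% decrease in net growth, TGI is total growth inhibition, and LC50 is net 50% loss of initial cells. Values beyond the tested range are reported as greater or less than the maximum or minimum concentration.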

SK-MEL-28 = assay: Anticancer activity against human SK-MEL-28 cells after 48 hrs; settings: SK-MEL-28, 48 h; for CC50: read-out: LC50 (the source's name); outline: as §1
SK-MEL-2 = assay: Anticancer activity against human SK-MEL-2 cells after 48 hrs; settings: SK-MEL-2, 48 h; outline: as §1
A549 = assay: Anticancer activity against human A549 cells after 48 hrs; settings: A549, 48 h; outline: as §2
MDA-MB-468 = assay: Anticancer activity against human MDA-MB-468 cells after 48 hrs; settings: MDA-MB-468, 48 h; for CC50: read-out: LC50 (the source's name); outline: as §2
SN12C = assay: Anticancer activity against human SN12C cells after 48 hrs; outline: as §1
NCI-H522 = assay: Anticancer activity against human NCI-H522 cells after 48 hrs; settings: NCI-H522, 48 h; outline: as §1
HCT-15 = assay: Anticancer activity against human HCT15 cells after 48 hrs; settings: HCT-15, 48 h; for CC50: read-out: LC50 (the source's name); outline: as §2
OVCAR-3 = assay: Anticancer activity against human OVCAR3 cells after 48 hrs; settings: OVCAR-3, 48 h; outline: as §1
Rattus norvegicus [1] = assay: Antiinflammatory activity in Wistar rat assessed as inhibition of carrageenan-induced hind paw edema at 20 mg/kg, po administered 30 mins before carrageenan challenge measured after 5 hrs by plethysmometer
Outline: (§3)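 Wistar rats of either sex, 150–175 g, fasted 16 h, n = 6 per group. Compound given orally at 20 mg/kg as a suspension in 1% CMC in water (10 mL/kg); controls got vehicle only. After 30 min, 0.1 mL of 1% carrageenan in saline was injected subplantar into the left hind paw. Paw volume was measured by plethysmometer at 0, 3 and 5 h. Inhibition = (1 − Vt/Vc) × 100, reported as mean ± SEM.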

IGROV-1 = assay: Anticancer activity against human IGROV1 cells after 48 hrs; settings: IGROV-1, 48 h; outline: as §2
KM12 = assay: Anticancer activity against human KM12 cells after 48 hrs; settings: KM12, 48 h; outline: as §2
CCRF-CEM = assay: Anticancer activity against human CCRF-CEM cells after 48 hrs; outline: as §2
MCF7 = assay: Anticancer activity against human MCF7 cells after 48 hrs; settings: MCF7, 48 h; outline: as §2
Rattus norvegicus [2] = assay: Antiinflammatory activity in Wistar rat assessed as inhibition of carrageenan-induced hind paw edema at 20 mg/kg, po administered 30 mins before carrageenan challenge measured after 3 hrs by plethysmometer; outline: as §3
MDA-MB-231 = assay: Anticancer activity against human MDA-MB-231 cells after 48 hrs; settings: MDA-MB-231, 48 h; for CC50: read-out: LC50 (the source's name); outline: as §2
NCI-H226 = assay: Anticancer activity against human NCI-H226 cells after 48 hrs; settings: NCI-H226, 48 h; for CC50: read-out: LC50 (the source's name); outline: as §1
HCT-116 = assay: Anticancer activity against human HCT116 cells after 48 hrs; settings: HCT-116, 48 h; for CC50: read-out: LC50 (the source's name); outline: as §2
U-251 = assay: Anticancer activity against human U251 cells after 48 hrs; settings: U-251, 48 h; for CC50: read-out: LC50 (the source's name)
Outline: (§4)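 NCI ~60 human tumour cell line panel with a 48 h incubation. GI50 is the concentration giving a 50% fall in net growth, TGI gives total growth inhibition, and LC50 gives a net 50% loss of initial cells. An effect not reached or exceeded is reported as greater or less than the highest or lowest concentration tested.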

OVCAR-5 = assay: Anticancer activity against human OVCAR5 cells after 48 hrs; settings: OVCAR-5, 48 h; outline: as §1
TK-10 = assay: Anticancer activity against human TK10 cells after 48 hrs; settings: TK-10, 48 h; outline: as §4
M14 = assay: Anticancer activity against human M14 cells after 48 hrs; settings: M14, 48 h; for CC50: read-out: LC50 (the source's name); outline: as §2
HL-60(TB) = assay: Anticancer activity against human HL-60(TB) cells after 48 hrs; settings: HL-60, 48 h
Outline: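 NCI 60-cell-line panel protocol: cells exposed to compound for 48 h. Initial one-dose screen at 10⁻⁵ M. GI50 = concentration giving 50% decrease in net cell growth. TGI = concentration giving total growth inhibition. LC50 = concentration giving net 50% loss of initial cells at the end of incubation. A value not reached or exceeded is reported as greater or less than the highest or lowest concentration tested.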

BT-549 = assay: Anticancer activity against human BT549 cells after 48 hrs; settings: BT-549, 48 h; for CC50: read-out: LC50 (the source's name); outline: as §2

## Cc1cc(O)c(C2=NN(c3ccc(S(N)(=O)=O)cc3)C(c3ccccc3Cl)C2)cc1Cl (centres undefined)
SF-268
  GI50: 1.92 µM
  TGI: 3.72 µM
SK-OV-3
  GI50: 3.63 µM
  TGI: 10.4 µM
  CC50: 32.3 µM
SR
  GI50: 2.97 µM
  LC50 (concentration killing 50% of initial cells): > 100 µM
EKVX
  GI50: 1.95 µM
  TGI: 4.6 µM
  CC50: > 100 µM
SK-MEL-28
  GI50: 3.39 µM
  TGI: 12.3 µM
  CC50: 52.9 µM
SK-MEL-2
  GI50: 11.9 µM
  LC50: 81.1 µM
  TGI: 31 µM
A549
  GI50: 3.82 µM
  LC50 (net 50% loss of initial cells): > 100 µM
  TGI: 19.3 µM
MDA-MB-468
  GI50: 2.22 µM
  TGI: 4.74 µM
  CC50: > 100 µM
SN12C
  GI50: 2.55 µM
  LC50: 29.4 µM
  TGI: 6.32 µM
NCI-H522
  GI50: 1.89 µM
  LC50 (concentration killing 50% of initial cells): 8.33 µM
  TGI: 3.97 µM
HCT-15
  GI50: 3.69 µM
  TGI: 16.6 µM
  CC50: > 100 µM
OVCAR-3
  GI50: 1.89 µM
  LC50 (concentration giving 50% net loss of initial cells): 6.77 µM
  TGI: 3.58 µM
Rattus norvegicus [1]
  inhibition in vivo at 20 mg/kg: 71.4%
IGROV-1
  GI50: 2.58 µM
  LC50 (net 50% loss of initial cells): 47.2 µM
  TGI: 14 µM
KM12
  GI50: 1.98 µM
  TGI: 3.66 µM
CCRF-CEM
  GI50: 4.81 µM
  LC50 (concentration causing net 50% loss of initial cells): > 100 µM
  TGI: > 100 µM
MCF7
  GI50: 1.75 µM
  LC50: 6.35 µM
  TGI: 3.33 µM
Rattus norvegicus [2]
  inhibition in vivo at 20 mg/kg: 55.3%
MDA-MB-231
  GI50: 2.14 µM
  TGI: 4.52 µM
  CC50: 9.52 µM
NCI-H226
  GI50: 3.03 µM
  TGI: 9.44 µM
  CC50: > 100 µM
HCT-116
  GI50: 1.76 µM
  TGI: 3.15 µM
  CC50: 5.61 µM
U-251
  GI50: 2.25 µM
  TGI: 5.02 µM
  CC50: 36.9 µM
OVCAR-5
  GI50: 1.74 µM
  LC50: 6.23 µM
  TGI: 3.3 µM
TK-10
  GI50: 2.64 µM
  LC50: 33.9 µM
  TGI: 5.86 µM
M14
  GI50: 1.85 µM
  TGI: 3.43 µM
  CC50: 6.39 µM
HL-60(TB)
  GI50: 3.44 µM
  LC50: > 100 µM
  TGI: 100 µM
BT-549
  GI50: 2.16 µM
  TGI: 4.74 µM
  CC50: 18.3 µM

## COc1ccc(C2CC(c3cc(Cl)c(C)cc3O)=NN2c2ccc(S(N)(=O)=O)cc2)cc1OC (centres undefined)
SF-268
  GI50: 4.74 µM
  LC50 (concentration killing 50% of initial cells): > 100 µM
SK-OV-3
  GI50: 4.51 µM
  TGI: 38.3 µM
  CC50: > 100 µM
SR
  GI50: 2.82 µM
  LC50 (concentration killing 50% of initial cells): > 100 µM
EKVX
  GI50: 4.15 µM
  TGI: 100 µM
  CC50: > 100 µM
SK-MEL-28
  GI50: 4.29 µM
  TGI: 17.7 µM
  CC50: 62.7 µM
SK-MEL-2
  GI50: 5.87 µM
  LC50: > 100 µM
  TGI: 32.7 µM
A549
  GI50: 3.54 µM
  LC50 (net 50% loss of initial cells): > 100 µM
  TGI: 19.7 µM
MDA-MB-468
  GI50: 2.58 µM
  TGI: 9.51 µM
  CC50: > 100 µM
SN12C
  GI50: 3.7 µM
  LC50: > 100 µM
  TGI: 30 µM
NCI-H522
  GI50: 2.95 µM
  LC50 (concentration killing 50% of initial cells): 69.3 µM
  TGI: 9.61 µM
HCT-15
  GI50: 3.32 µM
  TGI: 20.2 µM
  CC50: > 100 µM
OVCAR-3
  GI50: 3.37 µM
  LC50 (concentration giving 50% net loss of initial cells): 77.5 µM
  TGI: 9.8 µM
Rattus norvegicus [1]
  inhibition in vivo at 20 mg/kg: 68.3%
IGROV-1
  GI50: 2.34 µM
  LC50 (net 50% loss of initial cells): 28.8 µM
  TGI: 5.46 µM
KM12
  GI50: 3.07 µM
  LC50 (concentration causing net 50% loss of initial cells): 49.2 µM
  TGI: 8.77 µM
CCRF-CEM
  GI50: 5.35 µM
  LC50 (concentration causing net 50% loss of initial cells): > 100 µM
  TGI: > 100 µM
MCF7
  GI50: 3.07 µM
  LC50: > 100 µM
  TGI: 13.6 µM
Rattus norvegicus [2]
  inhibition in vivo at 20 mg/kg: 60.5%
MDA-MB-231
  GI50: 3.81 µM
  TGI: 12.5 µM
  CC50: 40.4 µM
NCI-H226
  GI50: 5.62 µM
  TGI: 23.1 µM
  CC50: 86.4 µM
HCT-116
  GI50: 1.72 µM
  TGI: 4.36 µM
  CC50: 12.4 µM
U-251
  GI50: 3.71 µM
  TGI: 14 µM
  CC50: 48.2 µM
OVCAR-5
  GI50: 2.25 µM
  LC50: 27.8 µM
  TGI: 6.36 µM
TK-10
  GI50: 3.97 µM
  LC50: > 100 µM
  TGI: 18.4 µM
M14
  GI50: 2.61 µM
  TGI: 7.26 µM
  CC50: 38.3 µM
HL-60(TB)
  GI50: 3.42 µM
  LC50: > 100 µM
  TGI: 100 µM
BT-549
  GI50: 3.03 µM
  TGI: 13.4 µM
  CC50: 95.6 µM
